# According to ChEMBL document CHEMBL4014311, “Discovery of a Hepatitis C Virus NS5B Replicase Palm Site Allosteric Inhibitor (BMS-929075) Advanced to Phase 1 Clinical Studies” (J Med Chem, 2017):
# Calls of active or inactive are those of the source. No cut-off for these calls is given here.
# How the values were obtained:
# [1] = Inhibition of HCV genotype 1b NS5B replicase C316N mutant infected in human HuH7 cells assessed as reduction of viral replication after 3 days by luciferase reporter assay; format: cell-based, Hepatitis C virus subtype 1b; conditions: Hepatitis C virus, Huh-7, 72 h
# [2] = Half life in human liver microsomes; format: ADME, microsome
# [3] = Membrane permeability at pH 7.4 by PAMPA; format: physicochemical; conditions: read-out: permeability
# [4] = Half life in monkey liver microsomes; format: ADME, Macaca mulatta, microsome; conditions: rhesus monkey
# [5] = target: Voltage-gated inwardly rectifying potassium channel KCNH2 (Homo sapiens, UniProt Q12809); test: Inhibition of human ERG by thallium flux assay
# Voltage-gated inwardly rectifying potassium channel KCNH2, sequence (Q12809 whole entry): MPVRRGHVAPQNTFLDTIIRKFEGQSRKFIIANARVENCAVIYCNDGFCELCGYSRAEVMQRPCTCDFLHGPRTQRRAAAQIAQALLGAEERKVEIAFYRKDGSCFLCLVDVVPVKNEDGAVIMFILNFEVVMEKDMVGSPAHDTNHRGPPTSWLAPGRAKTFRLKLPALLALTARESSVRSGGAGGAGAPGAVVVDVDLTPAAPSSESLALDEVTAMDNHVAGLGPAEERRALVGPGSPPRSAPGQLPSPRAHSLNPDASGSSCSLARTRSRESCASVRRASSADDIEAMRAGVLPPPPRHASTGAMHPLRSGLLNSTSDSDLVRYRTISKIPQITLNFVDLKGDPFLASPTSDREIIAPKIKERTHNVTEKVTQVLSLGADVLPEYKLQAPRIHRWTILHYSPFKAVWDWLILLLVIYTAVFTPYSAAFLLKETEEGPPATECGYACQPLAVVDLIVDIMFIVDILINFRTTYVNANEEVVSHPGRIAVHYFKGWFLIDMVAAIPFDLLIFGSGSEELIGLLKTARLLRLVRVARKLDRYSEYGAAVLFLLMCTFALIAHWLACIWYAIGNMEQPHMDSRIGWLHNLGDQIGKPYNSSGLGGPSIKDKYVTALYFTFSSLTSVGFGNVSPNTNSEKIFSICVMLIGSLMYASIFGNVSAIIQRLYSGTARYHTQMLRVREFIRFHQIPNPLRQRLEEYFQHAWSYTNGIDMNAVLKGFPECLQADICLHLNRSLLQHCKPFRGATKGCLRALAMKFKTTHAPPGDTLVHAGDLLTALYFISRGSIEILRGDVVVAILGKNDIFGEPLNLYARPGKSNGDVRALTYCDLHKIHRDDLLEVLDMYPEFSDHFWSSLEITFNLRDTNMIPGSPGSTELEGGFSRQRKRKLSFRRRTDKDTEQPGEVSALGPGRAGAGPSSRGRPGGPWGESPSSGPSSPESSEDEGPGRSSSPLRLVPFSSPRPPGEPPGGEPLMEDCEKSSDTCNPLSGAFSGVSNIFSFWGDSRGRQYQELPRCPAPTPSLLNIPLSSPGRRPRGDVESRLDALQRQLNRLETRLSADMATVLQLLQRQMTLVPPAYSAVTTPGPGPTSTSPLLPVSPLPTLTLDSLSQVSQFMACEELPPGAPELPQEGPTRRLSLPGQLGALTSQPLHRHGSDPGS
# [6] = target: T1, Nuclear receptor subfamily 1 group I member 2 (Homo sapiens, UniProt O75469); test: Transactivation of PXR (unknown origin); format: ADME
# T1 sequence (O75469 whole entry): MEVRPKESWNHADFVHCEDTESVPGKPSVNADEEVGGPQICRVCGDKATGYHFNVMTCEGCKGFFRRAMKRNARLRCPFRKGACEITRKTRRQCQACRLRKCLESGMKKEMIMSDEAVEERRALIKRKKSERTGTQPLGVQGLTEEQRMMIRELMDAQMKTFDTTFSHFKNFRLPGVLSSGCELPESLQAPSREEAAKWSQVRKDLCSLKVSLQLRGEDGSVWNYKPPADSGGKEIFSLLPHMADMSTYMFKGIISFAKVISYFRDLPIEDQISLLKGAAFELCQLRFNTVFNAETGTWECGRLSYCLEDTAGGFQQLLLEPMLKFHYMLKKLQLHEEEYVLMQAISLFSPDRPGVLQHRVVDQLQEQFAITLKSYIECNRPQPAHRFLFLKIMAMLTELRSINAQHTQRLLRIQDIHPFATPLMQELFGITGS
# [7] = Ratio of plasma concentration in human at 25 mg/day administered as single dose to EC50 for HCV genotype 1b NS5B C316N mutant infected in human HuH7 cells
# Procedure, shortened: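 Randomized, double-blind, placebo-controlled Phase I single ascending dose study in healthy volunteers. Single oral dose of an amorphous solid dispersion formulation with 30% drug loading, at doses up to 400 mg. Human plasma exposure was measured and set against the replicon EC50.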
# [8] = Ratio of plasma concentration in human at 25 mg up to 14 days to EC50 for HCV genotype 1b NS5B C316N mutant infected in human HuH7 cells
# Procedure, shortened: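 Randomized, double-blind, placebo-controlled Phase I multiple ascending dose study in healthy volunteers. Oral amorphous solid dispersion formulation, 30% drug loading, given daily for 14 days at doses up to 400 mg/day. Human plasma exposure was measured and set against the replicon EC50.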
# [9] = Lipophilicity, log D of the compound at pH 6.5 by shake flask method; format: physicochemical; conditions: buffer
# [10] = Clearance in Sprague-Dawley rat at 2 mg/kg, iv by LC/MS/MS analysis; format: ADME, organism-based; conditions: in vivo
# Procedure, shortened: (§1)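 A 10 min constant-rate jugular vein infusion was given in 90:10 PEG-400/ethanol (v/v), n = 3 rats. Plasma was sampled predose and at 10, 15, 30, 45, 60 min and 2, 4, 6, 8, 24 h, then assayed by LC/MS/MS. Clearance and apparent terminal t1/2 were estimated by noncompartmental analysis.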
# [11] = Half life in Sprague-Dawley rat at 2 mg/kg,iv by LC/MS/MS analysis; format: ADME, organism-based; conditions: Sprague-Dawley, in vivo; procedure, shortened: as §1
# [12] = Volume of distribution at steady state in Sprague-Dawley rat at 2 mg/kg, iv by LC/MS/MS analysis; format: ADME, organism-based; conditions: Sprague-Dawley, in vivo, read-out: Vdss
# Procedure, shortened: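 Rats received a 2 mg/kg IV dose in 90:10 PEG-400/ethanol as a 10 min constant-rate jugular infusion. Blood collected predose and at 10, 15, 30, 45, 60 min and 2, 4, 6, 8, 24 h; n = 3. Plasma analyzed by LC/MS/MS. Vss derived by noncompartmental analysis of IV data.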
# [13] = Tmax in Sprague-Dawley rat at 6 mg/kg, po administered via gavage by LC/MS/MS analysis; format: ADME, organism-based; conditions: in vivo
# Procedure, shortened: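 Rats fasted overnight, then dosed by gavage at 6 mg/kg in 90:10 PEG-400/ethanol (v/v). Plasma sampled serially from cannula into EDTA tubes predose and at 15, 30, 45, 60 min and 2, 4, 6, 8, 24 h; n = 3. Livers removed at 6 h (satellite animals) and 24 h, homogenized in 80% acetonitrile/HBSS, assayed by LC/MS/MS. Tmax taken directly from observed data.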
# Hepatitis C virus [14] = test: Antiviral activity against HCV genotype 1b infected in human HuH7 cells at >= 10 times antiviral EC50 after 3 days by luciferase reporter assay; format: functional, cell-based; conditions: Hepacivirus hominis
# [15] = Drug uptake in Sprague-Dawley rat liver at 6 mg/kg, po administered via gavage after 24 hrs by LC/MS/MS analysis; format: ADME, organism-based; conditions: read-out: Drug uptake
# Procedure, shortened: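 Fasted rats were dosed orally in 90:10 PEG-400/ethanol; 6 h livers came from satellite animals. In the screening variant, n = 2 and plasma was taken to 6 h with livers at the terminal point. Livers were rinsed, blotted, weighed and homogenized in 2 volumes of 80% acetonitrile in HBSS per gram, then centrifuged. Supernatant and plasma were analysed by LC/MS/MS.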
# Hepatitis C virus [16] = test: Antiviral activity against HCV genotype 2a infected in human HuH7 cells after 3 days by luciferase reporter assay; format: functional, cell-based, Hepacivirus hominis; conditions: Huh-7, 72 h
# Hepatitis C virus [17] = test: Antiviral activity against HCV genotype 2b infected in human HuH7 cells after 3 days by luciferase reporter assay; format: functional, cell-based, Hepacivirus hominis; conditions: Huh-7, 72 h
# Hepatitis C virus [18] = test: Antiviral activity against HCV genotype 3a infected in human HuH7 cells after 3 days by luciferase reporter assay; format: functional, cell-based, Hepacivirus hominis; conditions: Huh-7, 72 h
# Hepatitis C virus [19] = test: Antiviral activity against HCV genotype 6a infected in human HuH7 cells after 3 days by luciferase reporter assay; format: functional, cell-based, Hepacivirus hominis; conditions: Huh-7, 72 h
# [20] = Cytotoxicity against primary human hepatocytes; format: cell-based, Hepatocyte
# Hepatitis C virus [21] = test: Antiviral activity against HCV genotype 1b infected in human HuH7 cells co-treated with daclatasvir/asunaprevir after 3 days by luciferase reporter assay; format: functional, cell-based; conditions: Hepacivirus hominis
# [22] = Lipophilicity, log D of the compound by shake flask method; format: physicochemical; conditions: octanol/water
# [23] = Effective permeability across apical to basolateral side in human Caco2 cells; format: ADME, cell-based; conditions: Caco-2, read-out: Peff
# [24] = Cmax in Sprague-Dawley rat at 6 mg/kg, po administered via gavage using docusate sodium/methocel/water formulation by LC/MS/MS analysis; format: ADME, organism-based; design: dose 6 mg/kg, route oral; conditions: in vivo
# Procedure, shortened: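 Rats were fasted overnight and gavaged with a suspension of spray-dried dispersion (10% w/w drug loading in 0.02:0.5:99.48 docusate/methocel/water), n = 3 per group. Serial EDTA plasma was taken predose to 24 h and assayed by LC/MS/MS. Analysis was noncompartmental: Cmax observed, AUC by linear/log trapezoids, F from dose-normalized PO versus IV AUC.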
# [25] = target: Voltage-dependent L-type calcium channel subunit alpha-1C (Homo sapiens, UniProt Q13936); test: Inhibition of Cav1.2 (unknown origin)
# Voltage-dependent L-type calcium channel subunit alpha-1C, sequence (Q13936 whole entry): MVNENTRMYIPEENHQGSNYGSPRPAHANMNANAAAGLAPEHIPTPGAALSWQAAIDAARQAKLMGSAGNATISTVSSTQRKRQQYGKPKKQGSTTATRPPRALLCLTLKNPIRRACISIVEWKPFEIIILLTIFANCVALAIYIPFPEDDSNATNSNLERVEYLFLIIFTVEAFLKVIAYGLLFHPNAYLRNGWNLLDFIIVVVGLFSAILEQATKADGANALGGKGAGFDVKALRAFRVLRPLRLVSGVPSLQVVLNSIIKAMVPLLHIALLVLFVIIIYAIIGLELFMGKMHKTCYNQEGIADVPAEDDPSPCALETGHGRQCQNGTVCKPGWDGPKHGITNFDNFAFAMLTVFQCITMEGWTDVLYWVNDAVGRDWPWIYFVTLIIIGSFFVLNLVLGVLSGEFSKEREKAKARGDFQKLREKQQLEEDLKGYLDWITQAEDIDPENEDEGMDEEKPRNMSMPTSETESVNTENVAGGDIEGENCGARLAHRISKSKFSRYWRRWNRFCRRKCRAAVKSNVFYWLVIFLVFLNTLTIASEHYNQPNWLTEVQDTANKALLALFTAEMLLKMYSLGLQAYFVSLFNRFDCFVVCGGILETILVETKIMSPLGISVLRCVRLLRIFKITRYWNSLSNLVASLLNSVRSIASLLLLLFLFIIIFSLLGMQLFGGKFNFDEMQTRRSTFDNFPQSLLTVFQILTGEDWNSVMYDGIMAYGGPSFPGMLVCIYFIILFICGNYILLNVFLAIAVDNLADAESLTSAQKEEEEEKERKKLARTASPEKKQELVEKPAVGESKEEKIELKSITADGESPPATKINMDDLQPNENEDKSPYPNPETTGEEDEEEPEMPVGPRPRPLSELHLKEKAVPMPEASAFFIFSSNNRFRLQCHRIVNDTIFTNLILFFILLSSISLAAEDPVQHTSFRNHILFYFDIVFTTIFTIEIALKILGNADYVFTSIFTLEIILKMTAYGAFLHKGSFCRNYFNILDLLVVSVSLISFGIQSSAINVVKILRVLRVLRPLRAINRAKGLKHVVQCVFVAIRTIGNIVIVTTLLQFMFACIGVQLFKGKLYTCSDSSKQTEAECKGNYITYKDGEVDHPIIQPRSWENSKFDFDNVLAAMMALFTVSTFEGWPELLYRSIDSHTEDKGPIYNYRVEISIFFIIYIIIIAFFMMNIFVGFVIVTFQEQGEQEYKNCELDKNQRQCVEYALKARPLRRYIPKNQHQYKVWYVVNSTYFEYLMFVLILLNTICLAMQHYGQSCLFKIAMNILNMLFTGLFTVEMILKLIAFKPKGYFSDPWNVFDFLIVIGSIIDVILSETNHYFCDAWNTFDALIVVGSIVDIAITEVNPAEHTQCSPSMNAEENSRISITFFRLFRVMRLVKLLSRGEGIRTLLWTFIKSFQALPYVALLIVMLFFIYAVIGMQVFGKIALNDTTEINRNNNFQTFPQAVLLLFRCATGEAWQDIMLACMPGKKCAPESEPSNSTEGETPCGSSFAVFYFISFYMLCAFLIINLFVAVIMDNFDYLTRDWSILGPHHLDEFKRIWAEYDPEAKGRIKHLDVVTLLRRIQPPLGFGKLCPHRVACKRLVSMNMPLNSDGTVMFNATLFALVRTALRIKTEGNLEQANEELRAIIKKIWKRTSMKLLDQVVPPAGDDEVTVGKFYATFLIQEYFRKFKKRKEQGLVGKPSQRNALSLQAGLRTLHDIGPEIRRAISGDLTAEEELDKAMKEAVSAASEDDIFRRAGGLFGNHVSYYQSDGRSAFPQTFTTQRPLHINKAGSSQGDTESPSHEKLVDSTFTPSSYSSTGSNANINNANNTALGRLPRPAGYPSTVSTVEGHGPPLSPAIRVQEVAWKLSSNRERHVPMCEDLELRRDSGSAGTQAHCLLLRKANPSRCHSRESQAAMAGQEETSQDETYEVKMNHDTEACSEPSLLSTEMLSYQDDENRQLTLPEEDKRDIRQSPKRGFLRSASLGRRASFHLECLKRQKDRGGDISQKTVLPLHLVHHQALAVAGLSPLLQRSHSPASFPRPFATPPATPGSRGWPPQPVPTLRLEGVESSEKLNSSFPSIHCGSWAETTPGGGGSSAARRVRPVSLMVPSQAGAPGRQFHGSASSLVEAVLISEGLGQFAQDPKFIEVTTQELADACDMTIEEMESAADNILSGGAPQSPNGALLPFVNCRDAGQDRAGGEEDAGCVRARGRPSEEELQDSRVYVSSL
# Homo sapiens = test: Toxicity in human up to 400 mg, po administered as single dose; conditions: in vivo
structure (smiles),measurement,setting,value
CNC(=O)c1c(-c2ccc(F)cc2)oc2ccc(-c3cc(C(=O)NC4(c5ncccn5)CC4)ccc3C)c(F)c12 [BMS-929075],EC50,[1],18 nM
same,half-life,[2],> 2 h
same,Papp,[3],97.2 ×10⁻⁶ cm/s
same,half-life,[4],> 2 h
same,IC50,[5],24000 nM
same,EC50,[6],> 50000 nM
same,Ratio,[7],10
same,Ratio,[8],10
same,logD,[9],5.09
same,clearance,[10],1.7 mL/min/kg
same,half-life,[11],4.7 h
same,Vd,[12],0.7 L/kg
same,Tmax,[13],4 h
same,Activity,Hepatitis C virus [14],Active
same,concentration at 24 h,[15],1.12 µM
same,EC50,Hepatitis C virus [16],481 nM
same,EC50,Hepatitis C virus [17],115 nM
same,EC50,Hepatitis C virus [18],22 nM
same,EC50,Hepatitis C virus [19],5 nM
same,CC50,[20],> 50000 nM
same,Activity,Hepatitis C virus [21],Active
same,logD,[22],5.09
same,Papp A→B,[23],> 10 ×10⁻⁶ cm/s
same,Cmax,[24],14.7 µM
same,inhibition (INH),[25],Not Active
same,Activity,Homo sapiens,Non-Toxic
